pIC50: −log10 of the molar value. Active and inactive are the calls of the source. The calls are words filed in the database; no cut-off is given here.
Experiments:
HepG2 = test: Antiproliferation activity against human HepG2 cells assessed as cell growth inhibition measured after 72 hrs by MTT assay; assay type: functional
Method in brief: (§1)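 Cells grown in RPMI-1640 with 10% FBS at 37 °C, 5% CO2, seeded at 4−7 × 10³ cells/well and left to adhere overnight. Exposed to a range of concentrations for 72 h, then MTT (2.5 mg/mL stock) added for 4 h. Formazan dissolved in DMSO and absorbance read at 570 nm. GI50 taken as the concentration giving 50% growth inhibition, reported as mean ± SD of at least three independent experiments.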

[1] = Inhibition of porcine brain tubulin polymerization measured every 60 sec for 60 mins in presence of GTP by fluorescence assay; set-up: species or system Sus scrofa
Method in brief: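 Fluorescence kit assay using 2 mg/mL porcine brain tubulin with 2 mM MgCl₂, 0.5 mM EGTA, 1 mM GTP and 15% glycerol. Compound at various concentrations preincubated 1 min at 37 °C before adding the tubulin mix. Read at ex 355/em 460 nm every 60 s for 60 min. IC50 is the concentration giving 50% inhibition at 60 min; mean ± SD of ≥3 independent experiments.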

HCT-116 = test: Antiproliferation activity against human HCT116 cells assessed as cell growth inhibition measured after 72 hrs by MTT assay; assay type: functional; method in brief: as §1
A549 = test: Antiproliferation activity against human A549 cells assessed as cell growth inhibition measured after 72 hrs by MTT assay; assay type: functional; method in brief: as §1
[2] = Cytotoxicity against human L02 cells assessed as assessed as cell growth inhibition measured after 72 hrs by MTT assay; assay type: cell-based
Method in brief: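 LO2 normal liver cells cultured in RPMI-1640/10% FBS at 37 °C, 5% CO2 and seeded at 4−7 × 10³ cells/well. Graded concentrations applied for 72 h, then MTT readout at 570 nm. GI50 is the concentration giving 50% growth inhibition, mean ± SD of at least three independent experiments.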

[3] = Selectivity index, ratio of GI50 for cytotoxicity against human L02 cells to GI50 for antiproliferation activity against human HepG2 cells assessed as cell growth inhibition measured after 72 hrs by MTT assay; assay type: toxicity, cell-based; settings: L02 cells and HepG2 cells, read-out: RatioGI50
Method in brief: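 MTT assay: cells seeded 4–7 × 10³/well, adhered overnight, exposed to a concentration series for 72 h. MTT (2.5 mg/mL stock) added for 4 h, crystals dissolved in DMSO, absorbance read at 570 nm. GI50 is mean ± SD of ≥3 independent experiments. Selectivity = GI50 on normal LO2 / GI50 on HepG2. Resistance fold = GI50 on resistant cells / GI50 on sensitive cells.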

[4] = Antiproliferation activity against human A549/Taxol cells assessed as cell growth inhibition measured after 72 hrs by MTT assay; assay type: functional; method in brief: as §1
[5] = Resistance index, ratio of GI50 for antiproliferation activity against human A549/Taxol cells to GI50 for antiproliferation activity against human A549 cells assessed as cell growth inhibition measured after 72 hrs by MTT assay
[6] = molecular target: Tubulin beta (Homo sapiens) (UniProt P68371+Q9H4B7+Q13509+P04350+Q3ZCM7+P07437+Q13885+Q9BVA1+Q9BUF5+A6NNZ2); test: Inhibition of N,N'-Ethylenebis(iodoacetamide) binding to beta-tubulin in human HepG2 cells assessed as reduction in EBI/beta-tubulin adduct formation at 5 uM preincubated for 2 hrs followed by EBI addition and measured after 1.5 hrs by Western blot analysis; assay type: cell-based; settings: time 3.5 hrs
Method in brief: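 HepG2 seeded 5 × 10⁵ cells/well, adhered overnight. Lysate protein (20 μg) run on 10% polyacrylamide gel on ice and transferred to PVDF. Probed with anti-β-tubulin 16 h at 4 °C, then HRP secondary. Chemiluminescence detection.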

SMILES	GI50 (HepG2) [nM]	pIC50 [1]	GI50 (HCT-116) [nM]	GI50 (A549) [nM]	GI50 at 72 h [2] [nM]	selectivity ratio at 72 h [3]	GI50 [4] [nM]	RatioGI50 [5]	inhibition [6]
CCOc1cc2c(cc1OCC(=O)NC)-c1c(c(Nc3cccc(C(=O)OC)c3)nn1C)C2	10.2	5.20	37.1	78.1					
CCOc1cc2c(cc1OCC(N)=O)-c1c(c(Nc3cccc(C(=O)OC(C)C)c3)nn1C)C2	25.3	5.10	36.4	121					
CCOc1cccc(Nc2nn(C)c3c2Cc2cc(O)c(OCC(N)=O)cc2-3)c1	5330	< 4.70	4660	15200					
CCOc1cccc(Nc2nn(C)c3c2Cc2cc(OCC)c(OCCCNC(C)=O)cc2-3)c1	364	< 4.70	197	935					
CCNc1cccc(Nc2nn(C)c3c2Cc2cc(OCC)c(OCC(N)=O)cc2-3)c1	107	4.97	432	356					
CCOc1cc2c(cc1OCCCN)-c1c(c(Nc3cccc(C#N)c3)nn1C)C2	3.8	5.24	6.4	20.8					
CCOc1cc2c(cc1OCCCO)-c1c(c(Nc3cccc(C(=O)CC)c3)nn1C)C2	13.6	5.28	24.5	38.2					
CCOc1cc2c(cc1OCCCN)-c1c(c(Nc3cccc(C(=O)CC)c3)nn1C)C2	2.1	5.51	4	7.6					
CCOc1cc2c(cc1OCCCO)-c1c(c(Nc3cccc(C(=O)O)c3)nn1C)C2	> 20000	< 4.70	5380	18300					
CCOC(=O)c1cccc(Nc2nn(C)c3c2Cc2cc(OCC)c(OCC(N)=O)cc2-3)c1	3.4	5.41	4.5	12					
CCOc1cc2c(cc1OCC(=O)NC)-c1c(c(Nc3cccc(C#N)c3)nn1C)C2	97.3	< 4.70	819	2040					
CCOc1cc2c(cc1OCC(N)=O)-c1c(c(Nc3cccc(C(=O)NC)c3)nn1C)C2	642	< 4.70	2100	13100					
CCOc1cccc(Nc2nn(C)c3c2Cc2cc(OCC)c(OCCCO)cc2-3)n1	15.5	5.30	27.1	72					
CCCOc1cc2c(cc1OCC(N)=O)Cc1c(Nc3cccc(OCC)c3)nn(C)c1-2	1960	< 4.70	1140	25400					
CC(=O)O[C@H]1C(=O)[C@@]2(C)[C@H]([C@H](OC(=O)c3ccccc3)[C@]3(O)C[C@H](OC(=O)[C@H](O)[C@@H](NC(=O)c4ccccc4)c4ccccc4)C(C)=C1C3(C)C)[C@]1(OC(C)=O)CO[C@@H]1C[C@@H]2O [PACLITAXEL]					30.8	12	935	246	
CC[C@]1(O)C[C@H]2CN(CCc3c([nH]c4ccccc34)[C@@](C(=O)OC)(c3cc4c(cc3OC)N(C=O)[C@H]3[C@@](O)(C(=O)OC)[C@H](OC(C)=O)[C@]5(CC)C=CCN6CC[C@]43[C@@H]65)C2)C1									inactive
CCCOc1cc2c(cc1OCC(N)=O)-c1c(c(Nc3cccc(OCC)c3)nn1C)C2	55.6	4.96	230	426					
CCOc1cc2c(cc1OCCCO)-c1c(c(Nc3cccc(C(=O)NC)c3)nn1C)C2	2350	< 4.70	1480	1340					
